Source: ChEMBL document CHEMBL3045743, “Synthesis and herbicidal activity of isoindoline-1,3-dione substituted benzoxazinone derivatives containing a carboxylic ester group” (J Agric Food Chem, 2009)

How the values were obtained:
Abutilon theophrasti [1] = assay: Post-emergence herbicidal activity against Abutilon theophrasti (velvetleaf) assessed as growth inhibition at 75 g.a.i./ha applied at two-leaf stage measured after 15 days; format: functional; details: 360 h, read-out: GI
Summary of the method: (§1)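 Pot-grown weeds sown 5 mm deep in greenhouse clay soil (pH 6.5, 1.7% organic matter, CEC 12.9 cmol/kg) at 22-25 °C. Stock diluted with water and sprayed post-emergence: dicots at 2-leaf stage, monocots at 1-leaf stage. Untreated and DMF solvent controls were included. % growth inhibition was scored visually versus untreated controls after 15 days. Triplicates averaged.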

Digitaria sanguinalis [2] = assay: Pre-emergence herbicidal activity against Digitaria sanguinalis (hairy crabgrass) assessed as growth inhibition at 75 g.a.i./ha applied 24 hr after seeds were sown measured after 15 days; format: functional; details: read-out: GI
Summary of the method: (§2)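 Weeds sown 5 mm deep in pots of greenhouse clay soil (pH 6.5, 37.5% clay, CEC 12.9 cmol/kg) and grown at 22-25 °C. Water-diluted formulation was applied pre-emergence 24 h after sowing. Untreated and DMF solvent controls were included. Growth inhibition was visually rated in % against untreated controls after 15 days, as the mean of triplicates.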

Abutilon theophrasti [3] = assay: Pre-emergence herbicidal activity against Abutilon theophrasti (velvetleaf) assessed as growth inhibition at 75 g.a.i./ha applied 24 hr after seeds were sown measured after 15 days; format: functional; details: read-out: GI; summary of the method: as §2
Arachis hypogaea [4] = assay: Phytotoxicity against Arachis hypogaea (peanut) assessed as growth inhibition at 37.5 g.a.i/ha pre-emergent application measured after 15 days by greenhouse crop selectivity assay; format: organism-based; details: in vivo, other, 360 h
Summary of the method: (§3)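 Pre-emergence greenhouse crop selectivity test on pot-grown plants in clay soil (pH 6.5, 1.7% organic matter, 37.5% clay, CEC 12.9 cmol/kg). Stock solutions were diluted with water and applied at 300, 150, 75 or 37.5 g a.i./ha, in triplicate. After 15 days, phytotoxicity was scored visually against untreated controls as % crop growth inhibition, averaged over the triplicates.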

Zea mays [5] = assay: Phytotoxicity against Zea mays (maize) assessed as growth inhibition at 7.5 to 60 g.a.i/ha post-emergent application measured after 15 days by greenhouse crop selectivity assay; format: organism-based; details: in vivo, other, 360 h
Summary of the method: (§4)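 Postemergence crop selectivity test on pot-grown plants in a greenhouse, in clay soil (pH 6.5, 1.7% organic matter, CEC 12.9 cmol/kg). Stock was diluted with water and sprayed at 60, 30, 15 or 7.5 g a.i./ha, in triplicate. Growth inhibition was rated visually against untreated controls after 15 days and given as the triplicate mean percentage.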

Gossypium = assay: Phytotoxicity against Gossypium (cotton) assessed as growth inhibition at 7.5 to 60 g.a.i/ha post-emergent application measured after 15 days by greenhouse crop selectivity assay; format: organism-based; details: in vivo, other, 360 h; summary of the method: as §4
Zea mays [6] = assay: Phytotoxicity against Zea mays (maize) assessed as growth inhibition at 37.5 g.a.i/ha pre-emergent application measured after 15 days by greenhouse crop selectivity assay; format: organism-based; details: in vivo, other, 360 h; summary of the method: as §3
Triticum aestivum = assay: Phytotoxicity against Triticum aestivum (wheat) assessed as growth inhibition at 37.5 g.a.i/ha pre-emergent application measured after 15 days by greenhouse crop selectivity assay; format: organism-based; details: in vivo, other, 360 h; summary of the method: as §3
Glycine max [7] = assay: Phytotoxicity against Glycine max (soybean) assessed as growth inhibition at 150 g.a.i/ha pre-emergent application measured after 15 days by greenhouse crop selectivity assay; format: organism-based; details: in vivo, other, 360 h; summary of the method: as §3
Glycine max [8] = assay: Phytotoxicity against Glycine max (soybean) assessed as growth inhibition at 75 g.a.i/ha pre-emergent application measured after 15 days by greenhouse crop selectivity assay; format: organism-based; details: in vivo, other, 360 h; summary of the method: as §3
Arachis hypogaea [9] = assay: Phytotoxicity against Arachis hypogaea (peanut) assessed as growth inhibition at 75 g.a.i/ha pre-emergent application measured after 15 days by greenhouse crop selectivity assay; format: organism-based; details: in vivo, other, 360 h; summary of the method: as §3
Amaranthus spinosus [10] = assay: Post-emergence herbicidal activity against Amaranthus spinosus assessed as growth inhibition at 7.5 g.a.i./ha applied at two-leaf stage measured after 15 days; format: functional; details: 360 h, read-out: GI; summary of the method: as §1
Abutilon theophrasti [11] = assay: Post-emergence herbicidal activity against Abutilon theophrasti (velvetleaf) assessed as growth inhibition at 7.5 g.a.i./ha applied at two-leaf stage measured after 15 days; format: functional; details: 360 h, read-out: GI; summary of the method: as §1
Echinochloa crus-galli [12] = assay: Pre-emergence herbicidal activity against Echinochloa crus-galli (barnyard grass) assessed as growth inhibition at 7.5 g.a.i./ha applied 24 hr after seeds were sown measured after 15 days; format: functional; details: read-out: GI; summary of the method: as §2
Digitaria sanguinalis [13] = assay: Pre-emergence herbicidal activity against Digitaria sanguinalis (hairy crabgrass) assessed as growth inhibition at 7.5 g.a.i./ha applied 24 hr after seeds were sown measured after 15 days; format: functional; details: read-out: GI; summary of the method: as §2
Echinochloa crus-galli [14] = assay: Post-emergence herbicidal activity against Echinochloa crus-galli (barnyard grass) assessed as growth inhibition at 75 g.a.i./ha applied at one-leaf stage measured after 15 days; format: functional; details: 360 h, read-out: GI; summary of the method: as §1
Amaranthus spinosus [15] = assay: Post-emergence herbicidal activity against Amaranthus spinosus assessed as growth inhibition at 37.5 g.a.i./ha applied at two-leaf stage measured after 15 days; format: functional; details: 360 h, read-out: GI; summary of the method: as §1
Digitaria sanguinalis [16] = assay: Pre-emergence herbicidal activity against Digitaria sanguinalis (hairy crabgrass) assessed as growth inhibition at 37.5 g.a.i./ha applied 24 hr after seeds were sown measured after 15 days; format: functional; details: read-out: GI; summary of the method: as §2
Abutilon theophrasti [17] = assay: Pre-emergence herbicidal activity against Abutilon theophrasti (velvetleaf) assessed as growth inhibition at 37.5 g.a.i./ha applied 24 hr after seeds were sown measured after 15 days; format: functional; details: read-out: GI; summary of the method: as §2
Setaria viridis = assay: Post-emergence herbicidal activity against Setaria viridis (green foxtail) assessed as growth inhibition at 15 g.a.i./ha applied at one-leaf stage measured after 15 days; format: functional; details: 360 h, read-out: GI; summary of the method: as §1
Digitaria sanguinalis [18] = assay: Post-emergence herbicidal activity against Digitaria sanguinalis(hairy crabgrass) assessed as growth inhibition at 15 g.a.i./ha applied at one-leaf stage measured after 15 days; format: functional; details: 360 h, read-out: GI; summary of the method: as §1
Echinochloa crus-galli [19] = assay: Pre-emergence herbicidal activity against Echinochloa crus-galli (barnyard grass) assessed as growth inhibition at 15 g.a.i./ha applied 24 hr after seeds were sown measured after 15 days; format: functional; details: read-out: GI; summary of the method: as §2
Amaranthus spinosus [20] = assay: Pre-emergence herbicidal activity against Amaranthus spinosus assessed as growth inhibition at 15 g.a.i./ha applied 24 hr after seeds were sown measured after 15 days; format: functional; details: read-out: GI; summary of the method: as §2
Chenopodium album = assay: Post-emergence herbicidal activity against Chenopodium album assessed as growth inhibition at 75 g.a.i./ha applied at two-leaf stage measured after 15 days; format: functional; details: 360 h, read-out: GI; summary of the method: as §1
Arachis hypogaea [21] = assay: Phytotoxicity against Arachis hypogaea (peanut) assessed as growth inhibition at 7.5 to 60 g.a.i/ha post-emergent application measured after 15 days by greenhouse crop selectivity assay; format: organism-based; details: in vivo, other, 360 h; summary of the method: as §4
[22] = test system: Brassica rapa subsp. oleifera; assay: Phytotoxicity against Brassica rapa subsp. oleifera assessed as growth inhibition at 75 g.a.i/ha pre-emergent application measured after 15 days by greenhouse crop selectivity assay; format: functional; details: pre-emergence, 360 h, read-out: GI
Summary of the method: (§5)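 Pot-grown crop in greenhouse clay soil (pH 6.5, 1.7% organic matter, 37.5% clay, CEC 12.9 cmol/kg). Stock diluted with water and applied pre-emergence at 300, 150, 75 or 37.5 g a.i./ha. Cultivated 15 days, then phytotoxicity scored visually as % growth inhibition versus untreated controls. Triplicate treatments, averaged.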

[23] = test system: Brassica rapa subsp. oleifera; assay: Phytotoxicity against Brassica rapa subsp. oleifera assessed as growth inhibition at 150 g.a.i/ha pre-emergent application measured after 15 days by greenhouse crop selectivity assay; format: functional; details: pre-emergence, 360 h, read-out: GI; summary of the method: as §5
[24] = Phytotoxicity against Oryza sativa (rice) assessed as growth inhibition at 75 g.a.i/ha pre-emergent application measured after 15 days by greenhouse crop selectivity assay; format: organism-based, L.; details: in vivo, 75 g.a.i/ha, read-out: GI; summary of the method: as §3

| SMILES | inhibition of growth at 75 g/ha (Abutilon theophrasti [1]) | inhibition of growth at 75 g/ha (Digitaria sanguinalis [2]) | inhibition of growth at 75 g/ha (Abutilon theophrasti [3]) | growth inhibition (GI) (Arachis hypogaea [4]) | Activity (Zea mays [5]) | Activity (Gossypium) | growth inhibition (GI) (Zea mays [6]) | growth inhibition (GI) (Triticum aestivum) | growth inhibition (GI) (Glycine max [7]) | growth inhibition (GI) (Glycine max [8]) | growth inhibition (GI) (Arachis hypogaea [9]) | inhibition of growth at 7.5 g/ha (Amaranthus spinosus [10]) | inhibition of growth at 7.5 g/ha (Abutilon theophrasti [11]) | inhibition of growth at 7.5 g/ha (Echinochloa crus-galli [12]) | inhibition of growth at 7.5 g/ha (Digitaria sanguinalis [13]) | inhibition of growth at 75 g/ha (Echinochloa crus-galli [14]) | inhibition of growth at 37.5 g/ha (Amaranthus spinosus [15]) | inhibition of growth at 37.5 g/ha (Digitaria sanguinalis [16]) | inhibition of growth at 37.5 g/ha (Abutilon theophrasti [17]) | inhibition of growth at 15 g/ha (Setaria viridis) | other results |
| --- | --- | --- | --- | --- | --- | --- | --- | --- | --- | --- | --- | --- | --- | --- | --- | --- | --- | --- | --- | --- | --- |
| CCOC(=O)C(CC)N1C(=O)C(C)Oc2cc(F)c(N3C(=O)C4=C(CCCC4)C3=O)cc21 (stereo not given) | > 80% | > 80% | > 80% | Not Active | Toxic | Toxic | Not Active | Not Active | Not Active | Not Active | Not Active | 100% | 100% | 0% | 0% | > 80% | 100% | 0% | 70% | 30% | inhibition of growth at 15 g/ha (Digitaria sanguinalis [18]): 50%; inhibition of growth at 15 g/ha (Echinochloa crus-galli [19]): 0%; inhibition of growth at 15 g/ha (Amaranthus spinosus [20]): 100%; inhibition of growth at 75 g/ha (Chenopodium album): > 80%; Activity (Arachis hypogaea [21]): Toxic; inhibition of growth at 75 g/ha [22]: > 10%; inhibition of growth at 150 g/ha [23]: > 10% |
| CCOC(=O)C(C)N1C(=O)C(C)Oc2cc(F)c(N3C(=O)C4=C(CCCC4)C3=O)cc21 (stereo not given) | > 80% | > 80% | > 80% | Not Active | Toxic | Toxic | Not Active | Not Active | Not Active | Not Active | Not Active | 100% | 100% | 0% | 0% | > 80% | 100% | 80% | 20% | 30% | inhibition at 360 h [24]: > 10%; inhibition of growth at 15 g/ha (Digitaria sanguinalis [18]): 30%; inhibition of growth at 15 g/ha (Echinochloa crus-galli [19]): 10%; inhibition of growth at 15 g/ha (Amaranthus spinosus [20]): 95%; inhibition of growth at 75 g/ha (Chenopodium album): > 80%; Activity (Arachis hypogaea [21]): Toxic; inhibition of growth at 75 g/ha [22]: > 10%; inhibition of growth at 150 g/ha [23]: > 10% |
